Measured values from ChEMBL document CHEMBL3769318, “The Rational Design of Selective Benzoxazepin Inhibitors of the α-Isoform of Phosphoinositide 3-Kinase Culminating in the Identification of (S)-2-((2-(1-Isopropyl-1H-1,2,4-triazol-5-yl)-5,6-dihydrobenzo[f]imidazo[1,2-d][1,4]oxazepin-9-yl)oxy)propanamide (GDC-0326)” (J Med Chem, 2016).
≈ marks a conversion by molar mass, not a printed value.

What was measured:
[1] = Clearance in Sprague-Dawley rat at 1 mg/kg, iv; format: ADME, organism-based; conditions: in vivo
[2] = biological target: Phosphatidylinositol 4,5-bisphosphate 3-kinase catalytic subunit alpha isoform (Homo sapiens, UniProt P42336); assay: Inhibition of recombinant PI3K alpha (unknown origin) using PIP2 as substrate by fluorescence polarization assay; conditions: read-out: Ki(app)
[3] = Cytotoxicity against human KPL4 cells after 4 days by luminescence plate reader method; format: functional, cell-based; conditions: KPL4, 96 h
[4] = Antitumor activity against human KPL4 cells xenografted in SCID beige mouse assessed as tumor growth inhibition at 12.5 mg/kg, po qd for 21 days; format: functional; conditions: 504 h, read-out: TGI
How it was run: (§1)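 KPL-4 breast cancer xenografts grown in scid beige mice; oral dosing once daily for 21 days in MCT vehicle (0.5% methylcellulose/0.2% Tween-80) at 0.78–25 mg/kg, 10 animals per group; tumor volumes fitted and tumor growth inhibition calculated versus vehicle-treated mice.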

[5] = Cmax in Sprague-Dawley rat at 5 mg/kg, po; format: ADME, organism-based; set-up: dose 5 mg/kg, route oral; conditions: in vivo
How it was run: (§2)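 Male Sprague-Dawley rats dosed PO at 5 mg/kg in 0.5% methylcellulose/0.2% Tween 80 (MCT); the IV reference arm was 1 mg/kg in 60% PEG400/10% ethanol.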

[6] = Thermodynamic solubility of compound at pH 7.4; format: physicochemical; conditions: buffer, read-out: Therm_solubility
[7] = Antitumor activity against human MCF7-neo/Her2 cells xenografted in mouse assessed as tumor growth inhibition at 0.78 mg/kg, po qd for 21 days; format: functional; conditions: 504 h, read-out: TGI
How it was run: (§3)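 MCF7-neo/HER2 breast cancer xenografts grown in nude mice; daily oral dosing for 21 days in 0.5% methylcellulose/0.2% Tween-80 vehicle at 0.78–25 mg/kg, 10 animals per group; fitted tumor volumes compared against vehicle-treated mice to give tumor growth inhibition.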

[8] = AUC in NCR nude mouse at 25 mg/kg, po; format: ADME, organism-based; conditions: in vivo
[9] = test system: KPL4; assay: Antitumor activity against human KPL4 cells xenografted in po dosed SCID beige mouse assessed as tumor growth inhibition administered daily for 21 days; format: functional, organism-based; how it was run: as §1
[10] = AUC in Sprague-Dawley rat at 5 mg/kg, po; format: ADME, organism-based; conditions: in vivo; how it was run: as §2
[11] = Clearance in NCR nude mouse at 1 mg/kg, iv; format: ADME, organism-based; conditions: in vivo
[12] = Antitumor activity against human MCF7-neo/Her2 cells xenografted in mouse assessed as tumor growth inhibition at 6.25 mg/kg, po qd for 21 days; format: functional; conditions: 504 h, read-out: TGI; how it was run: as §3
[13] = test system: Canis familiaris; assay: AUC in Beagle dog at 2 mg/kg, po; format: ADME, organism-based, Canis lupus familiaris; conditions: in vivo
[14] = Volume of distribution at steady state in Cynomolgus monkey at 1 mg/kg, iv; format: ADME, organism-based, Macaca fascicularis; conditions: in vivo, read-out: Vdss
[15] = Antiproliferative activity against human PC3 cells after 4 days by luminescence plate reader method; format: functional, cell-based; conditions: PC-3, 96 h
[16] = Plasma protein binding in Sprague-Dawley rat at 5 uM after 4 hrs by LC-MS/MS analysis; format: ADME, cell-free; conditions: read-out: PPB (converted)
How it was run: (§4)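 Equilibrium dialysis of pooled plasma (n ≥ 3) spiked with compound at 5 µM total against PBS pH 7.4, 37 °C, 5% CO2, for 4 h; plasma and buffer concentrations measured by LC-MS/MS; percent unbound calculated as buffer/plasma ×100.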

[17] = Oral bioavailability in Sprague-Dawley rat at 5 mg/kg; format: ADME, organism-based; conditions: in vivo; how it was run: as §2
[18] = test system: Mus musculus; assay: Volume of distribution at steady state in NCR nude mouse at 1 mg/kg, iv; conditions: in vivo
[19] = biological target: T1, Cytochrome P450 1A2 (Homo sapiens, UniProt P05177); assay: Inhibition of CYP1A2 (unknown origin); format: ADME
T1 sequence (P05177 whole entry): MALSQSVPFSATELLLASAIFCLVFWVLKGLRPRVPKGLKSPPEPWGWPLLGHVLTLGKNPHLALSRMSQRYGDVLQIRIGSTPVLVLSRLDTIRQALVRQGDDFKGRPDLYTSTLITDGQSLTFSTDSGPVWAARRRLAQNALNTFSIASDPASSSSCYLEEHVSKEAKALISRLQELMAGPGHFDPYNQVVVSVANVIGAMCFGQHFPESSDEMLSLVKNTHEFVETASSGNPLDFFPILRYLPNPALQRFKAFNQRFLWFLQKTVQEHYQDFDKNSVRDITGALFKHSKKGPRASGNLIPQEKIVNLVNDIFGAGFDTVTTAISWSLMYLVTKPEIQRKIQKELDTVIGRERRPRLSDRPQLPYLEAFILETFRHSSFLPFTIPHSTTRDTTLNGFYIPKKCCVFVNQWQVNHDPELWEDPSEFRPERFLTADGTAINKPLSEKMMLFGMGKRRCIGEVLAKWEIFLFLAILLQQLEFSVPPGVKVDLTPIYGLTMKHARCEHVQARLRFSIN

[20] = Antitumor activity against human MCF7-neo/Her2 cells xenografted in mouse assessed as tumor growth inhibition at 3.25 mg/kg, po qd for 21 days; format: functional; conditions: 504 h, read-out: TGI; how it was run: as §3
[21] = biological target: Cytochrome P450 3A4 (Homo sapiens, UniProt P08684); assay: Inhibition of CYP3A4 (unknown origin); format: ADME
[22] = Plasma protein binding in Beagle dog at 5 uM after 4 hrs by LC-MS/MS analysis; format: ADME, cell-free, Canis lupus familiaris; conditions: read-out: PPB (converted); how it was run: as §4
[23] = biological target: Cytochrome P450 2C19 (Homo sapiens, UniProt P33261); assay: Inhibition of CYP2C19 (unknown origin); format: ADME
[24] = Antitumor activity against human KPL4 cells xenografted in SCID beige mouse assessed as tumor growth inhibition at 6.25 mg/kg, po qd for 21 days; format: functional; conditions: 504 h, read-out: TGI; how it was run: as §1
[25] = test system: Homo sapiens; assay: Antitumor activity against human MCF7-neo/Her2 cells xenografted in po dosed nude mouse assessed as tumor growth inhibition administered daily for 21 days; format: functional, organism-based; how it was run: as §3
[26] = test system: Mus musculus; assay: Decrease in phosphorylated Akt in mouse xenografted with human MCF7-neo/Her2 cells at 6.25 mg/kg administered as single dose after 1 hr by immunoassay; format: functional
How it was run: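 Mice bearing MCF7-neo/HER2 tumors given a single oral dose in MCT vehicle; tumors collected 1 h later. Phospho-Akt Ser473 and total Akt measured by Mesoscale Discovery immunoassay and expressed as pAkt/tAkt relative to vehicle; four animals per group; unbound plasma drug measured at the same time.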

[27] = Cmax in Cynomolgus monkey at 2 mg/kg, po; format: ADME, organism-based, Macaca fascicularis; set-up: dose 2 mg/kg, route oral; conditions: in vivo
How it was run: (§5)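 Single oral dose at 2 mg/kg in 0.5% methylcellulose with 0.2% Tween 80, given to beagle dogs or male cynomolgus monkeys; the IV reference was 1 mg/kg in 60% PEG400/10% ethanol.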

[28] = Plasma protein binding in Cynomolgus monkey at 5 uM after 4 hrs by LC-MS/MS analysis; format: ADME, cell-free, Macaca fascicularis; conditions: read-out: PPB (converted); how it was run: as §4
[29] = Antiproliferative activity against human MCF7-neo/Her2 cells after 3 days by luminescence plate reader method; format: functional, cell-based; conditions: 72 h
[30] = Antitumor activity against human MCF7-neo/Her2 cells xenografted in mouse assessed as tumor growth inhibition at 12.5 mg/kg, po qd for 21 days; format: functional; conditions: 504 h, read-out: TGI; how it was run: as §3
[31] = Oral bioavailability in NCR nude mouse at 25 mg/kg; format: ADME, organism-based; conditions: in vivo
[32] = biological target: Phosphatidylinositol 4-phosphate 3-kinase C2 domain-containing subunit beta (Homo sapiens) (UniProt O00750); assay: Inhibition of PI3KC2b (unknown origin) at 1 uM
How it was run: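 Kinase panel screen of 235 kinases at Invitrogen with compound at 1 µM; read-out was percent inhibition.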

[33] = Cmax in NCR nude mouse at 25 mg/kg, po; format: ADME, organism-based; set-up: dose 25 mg/kg, route oral; conditions: in vivo
[34] = biological target: Cytochrome P450 2D6 (Homo sapiens, UniProt P10635); assay: Inhibition of CYP2D6 (unknown origin); format: ADME
[35] = Cmax in Beagle dog at 2 mg/kg, po; format: ADME, organism-based, Canis lupus familiaris; set-up: dose 2 mg/kg, route oral; conditions: in vivo; how it was run: as §5
[36] = test system: Canis familiaris; assay: Oral bioavailability in Beagle dog at 2 mg/kg; format: ADME, organism-based, Canis lupus familiaris; conditions: in vivo; how it was run: as §5
[37] = Apparent permeability from apical to basolateral side in MDCK cells; format: ADME, cell-based, Canis lupus familiaris; conditions: dog
[38] = Plasma protein binding in CD-1 mouse at 5 uM after 4 hrs by LC-MS/MS analysis; format: ADME, cell-free; conditions: CD-1, mouse, read-out: PPB (converted); how it was run: as §4
[39] = Antitumor activity against human MCF7-neo/Her2 cells xenografted in mouse assessed as tumor growth inhibition at 1.56 mg/kg, po qd for 21 days; format: functional; conditions: 504 h, read-out: TGI; how it was run: as §3
[40] = biological target: Cytochrome P450 2C9 (Homo sapiens, UniProt P11712); assay: Inhibition of CYP2C9 (unknown origin); format: ADME
[41] = AUC in Cynomolgus monkey at 2 mg/kg, po; format: ADME, organism-based, Macaca fascicularis; conditions: in vivo
[42] = Antitumor activity against human KPL4 cells xenografted in SCID beige mouse assessed as tumor growth inhibition at 0.78 mg/kg, po qd for 21 days; format: functional; conditions: 504 h, read-out: TGI; how it was run: as §1
[43] = Antitumor activity against human KPL4 cells xenografted in SCID beige mouse assessed as tumor growth inhibition at 1.56 mg/kg, po qd for 21 days; format: functional; conditions: 504 h, read-out: TGI; how it was run: as §1
[44] = Volume of distribution at steady state in Beagle dog at 1 mg/kg, iv; format: ADME, organism-based, Canis lupus familiaris; conditions: in vivo, read-out: Vdss
[45] = Clearance in Cynomolgus monkey at 1 mg/kg, iv; format: ADME, organism-based, Macaca fascicularis; conditions: in vivo
[46] = Antitumor activity against human KPL4 cells xenografted in SCID beige mouse assessed as tumor growth inhibition at 3.25 mg/kg, po qd for 21 days; format: functional; conditions: 504 h, read-out: TGI; how it was run: as §1
[47] = Oral bioavailability in Cynomolgus monkey at 2 mg/kg; format: ADME, organism-based, Macaca fascicularis; conditions: in vivo; how it was run: as §5
[48] = test system: Mus musculus; assay: Toxicity in SCID beige mouse xenografted with human KPL4 cells assessed as body weight loss upto 12.5 mg/kg, po; format: organism-based; conditions: in vivo
[49] = Volume of distribution at steady state in Sprague-Dawley rat at 1 mg/kg, iv; format: ADME, organism-based; conditions: in vivo, read-out: Vdss

Chain of Phosphatidylinositol 4,5-bisphosphate 3-kinase catalytic subunit alpha isoform (P42336 whole entry, canonical isoform): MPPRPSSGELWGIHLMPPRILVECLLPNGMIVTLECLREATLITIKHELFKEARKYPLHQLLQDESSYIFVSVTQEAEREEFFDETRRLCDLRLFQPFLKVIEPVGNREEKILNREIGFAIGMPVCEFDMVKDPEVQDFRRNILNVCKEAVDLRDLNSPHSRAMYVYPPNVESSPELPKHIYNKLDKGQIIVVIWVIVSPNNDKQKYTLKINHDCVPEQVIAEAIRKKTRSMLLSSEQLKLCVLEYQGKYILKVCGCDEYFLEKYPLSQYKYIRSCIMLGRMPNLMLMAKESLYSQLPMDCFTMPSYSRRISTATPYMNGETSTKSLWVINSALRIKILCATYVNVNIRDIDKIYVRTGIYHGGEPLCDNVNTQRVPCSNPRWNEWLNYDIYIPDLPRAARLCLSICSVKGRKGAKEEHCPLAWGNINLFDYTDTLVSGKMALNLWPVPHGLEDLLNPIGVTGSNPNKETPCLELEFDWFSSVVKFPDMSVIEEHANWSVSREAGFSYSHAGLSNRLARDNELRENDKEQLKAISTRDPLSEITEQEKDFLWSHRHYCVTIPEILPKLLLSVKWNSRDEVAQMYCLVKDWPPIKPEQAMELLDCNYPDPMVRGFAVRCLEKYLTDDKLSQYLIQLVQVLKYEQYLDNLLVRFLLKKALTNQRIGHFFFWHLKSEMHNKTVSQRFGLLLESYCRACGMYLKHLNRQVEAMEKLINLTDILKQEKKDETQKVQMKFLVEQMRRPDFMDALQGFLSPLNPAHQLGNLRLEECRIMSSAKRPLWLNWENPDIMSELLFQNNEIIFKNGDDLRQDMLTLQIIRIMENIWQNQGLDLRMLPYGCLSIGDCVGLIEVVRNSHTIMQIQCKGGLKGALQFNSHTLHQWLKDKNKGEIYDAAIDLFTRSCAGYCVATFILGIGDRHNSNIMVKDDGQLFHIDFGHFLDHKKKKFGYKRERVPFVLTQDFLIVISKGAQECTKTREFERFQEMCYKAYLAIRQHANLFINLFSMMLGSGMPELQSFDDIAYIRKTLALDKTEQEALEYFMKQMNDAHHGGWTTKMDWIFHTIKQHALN
Chain of Cytochrome P450 3A4 (P08684 whole entry): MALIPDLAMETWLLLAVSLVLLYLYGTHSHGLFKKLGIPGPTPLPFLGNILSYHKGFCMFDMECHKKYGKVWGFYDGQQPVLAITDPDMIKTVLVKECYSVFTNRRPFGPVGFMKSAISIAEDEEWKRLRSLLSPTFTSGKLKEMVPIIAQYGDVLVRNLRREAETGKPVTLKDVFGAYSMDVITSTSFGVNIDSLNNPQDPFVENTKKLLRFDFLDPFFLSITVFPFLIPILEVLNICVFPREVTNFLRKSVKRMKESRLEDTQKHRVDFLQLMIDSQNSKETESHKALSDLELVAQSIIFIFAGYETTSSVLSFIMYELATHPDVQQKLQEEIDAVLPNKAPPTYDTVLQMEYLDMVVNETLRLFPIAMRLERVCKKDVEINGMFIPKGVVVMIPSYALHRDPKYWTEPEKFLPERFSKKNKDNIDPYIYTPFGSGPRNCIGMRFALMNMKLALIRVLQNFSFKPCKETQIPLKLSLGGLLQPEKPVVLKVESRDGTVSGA
Chain of Cytochrome P450 2C9 (P11712 whole entry): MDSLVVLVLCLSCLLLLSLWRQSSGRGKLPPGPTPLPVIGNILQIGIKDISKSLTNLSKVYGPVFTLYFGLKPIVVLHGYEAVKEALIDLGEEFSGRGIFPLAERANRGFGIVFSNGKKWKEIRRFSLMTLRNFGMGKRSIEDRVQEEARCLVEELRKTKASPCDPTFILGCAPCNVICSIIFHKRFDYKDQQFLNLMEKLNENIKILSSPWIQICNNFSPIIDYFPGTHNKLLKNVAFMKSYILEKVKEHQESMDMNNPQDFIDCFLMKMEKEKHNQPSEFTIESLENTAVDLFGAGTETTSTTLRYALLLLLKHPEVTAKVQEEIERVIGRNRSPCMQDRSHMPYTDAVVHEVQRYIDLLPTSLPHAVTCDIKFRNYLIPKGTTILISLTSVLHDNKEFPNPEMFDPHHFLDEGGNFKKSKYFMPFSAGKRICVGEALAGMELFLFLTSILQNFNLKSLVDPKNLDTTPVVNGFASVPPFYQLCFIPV
Chain of Phosphatidylinositol 4-phosphate 3-kinase C2 domain-containing subunit beta (Homo sapiens) (O00750 whole entry, the tested form may be a part): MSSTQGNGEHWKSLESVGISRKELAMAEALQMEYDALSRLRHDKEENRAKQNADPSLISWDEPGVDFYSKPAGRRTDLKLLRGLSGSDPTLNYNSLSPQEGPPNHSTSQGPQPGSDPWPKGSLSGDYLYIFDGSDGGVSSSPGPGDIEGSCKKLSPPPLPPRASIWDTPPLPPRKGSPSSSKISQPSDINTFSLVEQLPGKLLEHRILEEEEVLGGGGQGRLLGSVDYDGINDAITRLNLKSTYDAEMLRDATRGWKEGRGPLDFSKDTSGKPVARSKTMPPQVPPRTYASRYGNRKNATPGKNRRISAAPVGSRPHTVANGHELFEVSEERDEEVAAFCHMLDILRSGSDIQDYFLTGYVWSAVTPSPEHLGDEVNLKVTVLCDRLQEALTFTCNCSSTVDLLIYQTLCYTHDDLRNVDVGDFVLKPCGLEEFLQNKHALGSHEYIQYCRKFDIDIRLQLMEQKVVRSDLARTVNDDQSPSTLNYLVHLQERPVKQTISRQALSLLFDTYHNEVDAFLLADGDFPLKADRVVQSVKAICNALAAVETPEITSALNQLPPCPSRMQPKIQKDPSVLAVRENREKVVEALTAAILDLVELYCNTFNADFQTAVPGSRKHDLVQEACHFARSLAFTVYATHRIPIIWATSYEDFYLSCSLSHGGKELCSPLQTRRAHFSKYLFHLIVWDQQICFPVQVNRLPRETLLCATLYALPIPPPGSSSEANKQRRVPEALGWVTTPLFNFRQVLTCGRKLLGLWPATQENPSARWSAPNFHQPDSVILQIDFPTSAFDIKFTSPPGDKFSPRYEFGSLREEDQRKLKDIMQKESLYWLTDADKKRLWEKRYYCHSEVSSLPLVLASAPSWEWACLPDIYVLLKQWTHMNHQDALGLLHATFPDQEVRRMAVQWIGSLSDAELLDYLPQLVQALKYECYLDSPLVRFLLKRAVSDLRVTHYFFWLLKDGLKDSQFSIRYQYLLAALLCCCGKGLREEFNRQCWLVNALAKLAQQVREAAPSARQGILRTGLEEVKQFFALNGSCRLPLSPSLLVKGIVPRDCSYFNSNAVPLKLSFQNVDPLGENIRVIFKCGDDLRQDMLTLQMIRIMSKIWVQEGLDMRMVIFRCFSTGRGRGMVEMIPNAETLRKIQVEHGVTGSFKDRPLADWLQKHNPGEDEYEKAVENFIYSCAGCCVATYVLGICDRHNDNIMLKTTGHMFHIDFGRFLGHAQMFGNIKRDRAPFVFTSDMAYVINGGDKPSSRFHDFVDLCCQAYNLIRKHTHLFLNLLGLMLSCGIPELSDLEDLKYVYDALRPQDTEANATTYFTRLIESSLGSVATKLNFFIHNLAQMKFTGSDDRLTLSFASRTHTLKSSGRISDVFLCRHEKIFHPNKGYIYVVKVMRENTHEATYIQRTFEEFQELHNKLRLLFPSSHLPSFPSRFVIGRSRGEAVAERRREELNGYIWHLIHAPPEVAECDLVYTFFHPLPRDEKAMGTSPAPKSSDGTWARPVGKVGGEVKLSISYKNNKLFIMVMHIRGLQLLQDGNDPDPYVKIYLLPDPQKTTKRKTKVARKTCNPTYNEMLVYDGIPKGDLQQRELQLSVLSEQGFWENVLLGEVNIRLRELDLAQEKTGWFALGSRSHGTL
Chain of Cytochrome P450 2C19 (P33261 whole entry): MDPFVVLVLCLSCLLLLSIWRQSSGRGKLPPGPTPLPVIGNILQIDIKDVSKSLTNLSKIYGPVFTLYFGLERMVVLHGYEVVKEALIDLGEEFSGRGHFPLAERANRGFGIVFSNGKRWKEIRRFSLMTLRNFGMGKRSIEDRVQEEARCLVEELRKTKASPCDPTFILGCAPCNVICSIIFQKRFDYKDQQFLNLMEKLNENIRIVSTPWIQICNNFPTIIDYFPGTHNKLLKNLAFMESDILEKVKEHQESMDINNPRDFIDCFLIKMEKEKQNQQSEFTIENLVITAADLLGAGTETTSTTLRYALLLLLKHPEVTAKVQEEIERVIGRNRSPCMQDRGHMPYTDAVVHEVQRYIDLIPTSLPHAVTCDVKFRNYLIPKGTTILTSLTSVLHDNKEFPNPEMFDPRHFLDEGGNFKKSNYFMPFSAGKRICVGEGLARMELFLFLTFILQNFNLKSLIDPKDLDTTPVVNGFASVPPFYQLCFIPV
Chain of Cytochrome P450 2D6 (P10635 whole entry): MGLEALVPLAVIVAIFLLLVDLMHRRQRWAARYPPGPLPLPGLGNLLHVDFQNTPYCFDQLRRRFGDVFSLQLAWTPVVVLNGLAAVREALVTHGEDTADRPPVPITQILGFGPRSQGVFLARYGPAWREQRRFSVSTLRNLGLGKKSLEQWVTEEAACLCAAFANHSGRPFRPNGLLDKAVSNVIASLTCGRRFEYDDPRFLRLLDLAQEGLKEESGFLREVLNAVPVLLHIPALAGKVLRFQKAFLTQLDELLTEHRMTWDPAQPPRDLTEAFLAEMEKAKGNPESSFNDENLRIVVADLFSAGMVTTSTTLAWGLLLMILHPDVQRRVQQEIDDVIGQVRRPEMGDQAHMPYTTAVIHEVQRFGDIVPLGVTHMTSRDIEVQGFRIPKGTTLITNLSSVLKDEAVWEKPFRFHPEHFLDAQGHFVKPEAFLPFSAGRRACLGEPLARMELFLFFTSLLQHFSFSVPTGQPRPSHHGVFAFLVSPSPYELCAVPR

Structure (SMILES): CC(C)n1ncnc1-c1cn2c(n1)-c1cnc(N3CCCC3)cc1OCC2
- clearance [1]: 125 mL/min/kg
- Ki [2]: 1.3 nM

Structure (SMILES): CC(C)n1ncnc1-c1cn2c(n1)-c1cnc(OCC(N)=O)cc1OCC2
- Ki [2]: 0.9 nM

Structure (SMILES): CC(C)n1ncnc1-c1cn2c(n1)-c1ccc(O[C@@H](C)C(N)=O)cc1OCC2
- clearance [1]: 10 mL/min/kg
- EC50 [3]: 60 nM
- inhibition in vivo at 12.5 mg/kg [4]: 121%
- Cmax [5]: 5.4 µM
- solubility thermodynamic [6]: 82 µg/mL (≈ 214 µM)
- inhibition in vivo at 0.78 mg/kg [7]: 73%
- AUC [8]: 74 µM·h
- Activity [9]: Dose-dependent effect
- AUC [10]: 25.4 µM·h
- clearance [11]: 8 mL/min/kg
- inhibition in vivo at 6.25 mg/kg [12]: 101%
- AUC [13]: 2.4 µM·h
- Vd [14]: 1.5 L/kg
- EC50 [15]: 2200 nM
- fraction unbound at 4 h, 5 µM [16]: 0.37
- bioavailability [17]: 120%
- Vdss [18]: 0.6 L/kg
- IC50 [19]: > 10000 nM
- inhibition in vivo at 3.25 mg/kg [20]: 83%
- IC50 [21]: > 10000 nM
- fraction unbound at 4 h, 5 µM [22]: 0.62
- IC50 [23]: > 10000 nM
- inhibition in vivo at 6.25 mg/kg [24]: 122%
- Activity [25]: Dose-dependent effect
- inhibition in vivo at 6.25 mg/kg [26]: 78%
- Cmax [27]: 1.5 µM
- fraction unbound at 4 h, 5 µM [28]: 0.61
- EC50 [29]: 100 nM
- inhibition in vivo at 12.5 mg/kg [30]: 110%
- bioavailability [31]: 55%
- inhibition [32]: 61%
- Cmax [33]: 31 µM
- IC50 [34]: > 10000 nM
- Cmax [35]: 2.1 µM
- F [36]: 100%
- Papp A→B [37]: 13 ×10⁻⁶ cm/s
- fraction unbound at 4 h, 5 µM [38]: 0.6
- inhibition in vivo at 1.56 mg/kg [39]: 79%
- IC50 [40]: > 10000 nM
- AUC [41]: 4.8 µM·h
- inhibition in vivo at 0.78 mg/kg [42]: 73%
- inhibition in vivo at 1.56 mg/kg [43]: 97%
- Vd [44]: 2.5 L/kg
- clearance [45]: 13 mL/min/kg
- inhibition in vivo at 3.25 mg/kg [46]: 97%
- bioavailability [47]: 72%
- Activity [48]: < 10%
- Vd [49]: 1.5 L/kg

Structure (SMILES): CC(C)n1ncnc1-c1cn2c(n1)-c1cnc(N3CCC[C@@H]3C(N)=O)cc1OCC2
- Ki [2]: 3.2 nM
